Results from ChEMBL document CHEMBL1144352, “Effects of flavonoids on cell proliferation and caspase activation in a human colonic cell line HT29: an SAR study” (2005).

What was measured:
Assay type in all cases: functional
[1] = tested on: HT-29; experiment: Antiproliferative effect against human colonic cell line (HT-29) after 6 hr at a concentration of 50 uM
Method in brief: (§1)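 HT-29 cells plated at 15 000/well in DMEM with 5% fetal calf serum for 24 h, then medium replaced with fresh medium containing compound at 50 µM plus 200 µM sodium ascorbate. After incubation, neutral red (50 µg/mL) uptake for 2 h, formaldehyde/CaCl2 fixation, ethanol:acetic acid extraction, OD 550 nm. Result as % of control cells, mean ± SD, n > 18 wells, ≥4 experiments.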

[2] = tested on: HT-29; experiment: Antiproliferative effect against human colonic cell line (HT-29) after 24 hr at a concentration of 50 uM; method in brief: as §1
[3] = tested on: HT-29; experiment: Caspase 3/7 activity is expressed as ratio of caspase activation in treated human colonic cell line (HT-29) to that of untreated control cells after 5 hr
Method in brief: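 Caspase 3/7 measured with ApopOne kit. HT-29 cells were seeded at 15 000/well and exposed to test molecule for 5 h. Reagent containing caspase substrate and lysis buffer was then added, followed by 45 min at 37 °C. Fluorescence read at excitation 485 nm and emission 538 nm. Reported as ratio of treated to untreated control, mean of duplicate wells on one plate.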

Compound	Activity [1]	Activity [2]	Caspase induction [3]
COc1ccc(-c2cc(=O)c3c(OC)c(OC)c(OC)cc3o2)cc1O	95.4	102.1	
Cc1c(O)cc2oc(-c3ccccc3)cc(=O)c2c1O	104	101	
CC(C)=CCc1c(O)cc2oc(-c3ccccc3)cc(=O)c2c1O	87.9	87.9	
O=c1cc(-c2ccccc2)oc2cc(OCc3ccccc3)cc(O)c12	96.6	87.1	
O=c1cc(-c2ccccc2)oc2cc(O)c(Cc3ccccc3)c(O)c12	65.3	57.6	
O=c1cc(-c2ccccc2)oc2c(Cc3ccccc3)c(O)cc(O)c12	103.2	97.4	
CC(C)=CCc1c(O)cc(O)c2c(=O)cc(-c3ccccc3)oc12	86.3	75.5	0.9
COc1cc(O)cc2oc(-c3ccccc3)cc(=O)c12	104.7	107.6	
C=CC(C)(C)c1c(O)cc(O)c2c(=O)c(O)c(-c3ccccc3)oc12	76.7	63	1.1
COc1cc(-c2oc3cc(O)cc(O)c3c(=O)c2OC)cc(OC)c1OC	101.9	101.8	
COc1ccc(C(=O)/C=C(\O)c2ccc(O)cc2O)cc1	96.2	96.6	
C=CC(C)(C)c1c(O)cc(O)c2c(=O)cc(-c3ccccc3)oc12	76.7	57.7	1.1
CC(C)=CCC/C(C)=C/COc1cc(O)c2c(=O)cc(-c3ccccc3)oc2c1	90.4	84.3	1.2
C=CC(C)(C)c1c(O)cc2oc(-c3ccccc3)cc(=O)c2c1O	90.4	79.1	
CC(C)=CCc1c(O)cc(O)c2c(=O)c(O)c(-c3ccc(O)cc3)oc12	78.8	71.1	2.7
C=CC(C)(CCC=C(C)C)c1c(O)cc(O)c2c(=O)cc(-c3ccccc3)oc12 (configuration not stated)	28.4	28.1	8.9
C=CC(C)(C)c1cc(C(=O)/C=C/c2ccccc2)c(O)cc1O	35.4	15.6	7.3
COc1c(-c2ccccc2)oc2c(O)c(O)c(CC=C(C)C)c(O)c2c1=O	59.8	71.8	3.5
CC(C)=CCC/C(C)=C/CC/C(C)=C/COc1cc(O)c2c(=O)cc(-c3ccccc3)oc2c1	87.8	83.3	
C=CC(C)(CC/C=C(\C)CCC=C(C)C)c1c(O)cc(O)c2c(=O)cc(-c3ccccc3)oc12 (configuration not stated)	43.3	24.5	6.9
C=CC(C)(C)c1c(O)cc(O)c2c(=O)c(OC)c(-c3ccc(OC)c(OC)c3)oc12	8.5	4.7	5.2

Compound	Activity [1]	Activity [2]	Caspase induction [3]
CC(C)=CCC/C(C)=C/Cc1c(O)cc(O)c2c(=O)cc(-c3ccccc3)oc12	18	7.6	9
CC(C)=CCOc1cc(O)cc2oc(-c3ccccc3)cc(=O)c12	17	19.4	1.4
CC(C)=CCc1c(O)cc(O)c2c(=O)c(O)c(-c3ccc(O)c(O)c3)oc12	68	67	1.9
C=CC(C)(C)c1c(O)cc(O)c2c(=O)c(O)c(-c3ccc(OC)cc3)oc12	56.4	42.1	
COc1ccc(-c2oc3cc(O)cc(O)c3c(=O)c2OC)cc1OC	87.9	74.2	1.1
CC(C)=CCC/C(C)=C/Cc1c(O)cc2oc(-c3ccccc3)cc(=O)c2c1O	58.2	53.9	1.9
CC(C)=CCc1c(O)c(O)c2oc(-c3ccccc3)cc(=O)c2c1O	67.4	71.7	1.6
COc1ccc(-c2oc3cc(O)cc(O)c3c(=O)c2OC)c(OC)c1OC	89.7	91.5	
C=CC(C)(C)c1c(O)cc(O)c2c(=O)c(OC)c(-c3ccc(OC)cc3)oc12	34.5	20.1	8.1
COc1cc(-c2cc(=O)c3c(OC)c(OC)c(OC)cc3o2)cc(OC)c1OC	94.2	100.7	
CC(C)=CCc1c(O)cc(O)c2c(=O)cc(-c3ccc(O)cc3)oc12	76.9	56.2	
COc1cc(OC)c(-c2oc3cc(O)cc(O)c3c(=O)c2OC)cc1OC	90	92.5	
C=CC(C)(C)c1c(O)cc(O)c2c(=O)c(OC)c(-c3ccccc3)oc12	79.3	79.4	1.3
COc1cc2oc(-c3ccccc3)cc(=O)c2c(O)c1C	92.2	83.8	
O=C(/C=C/c1ccc(O)cc1)c1c(O)cc(O)cc1O [4,2',4',6'-TETRAHYDROXYCHALCONE]	102	94.1	
O=c1cc(-c2ccccc2)oc2cc(O)cc(O)c12 [CHRYSIN]	86.6	62.8	0.8
COc1ccc(-c2oc3cc(O)cc(O)c3c(=O)c2OC)cc1 [ERMANIN]	92	77.1	1.2
COc1ccc(-c2oc3cc(O)cc(O)c3c(=O)c2O)cc1 [KAEMPFERIDE]	99.77	84.7	1
O=c1c(O)c(-c2ccc(O)cc2)oc2cc(O)cc(O)c12 [KAEMPFEROL]	92	89.6	1.8
O=C1C[C@@H](c2ccc(O)cc2)Oc2cc(O)cc(O)c21 [NARINGENIN]	102.2	94.8	
O=c1c(O)c(-c2ccc(O)c(O)c2)oc2cc(O)cc(O)c12 [QUERCETIN]	61.4	51.3	1
